Laboratory results from ChEMBL document CHEMBL2034924, “Optimization of a Potent, Orally Active S1P1 Agonist Containing a Quinolinone Core” (ACS Med Chem Lett, 2012).
≈ marks a conversion by molar mass, not a printed value.

Legend:
[1] = target: T1, Sphingosine 1-phosphate receptor 3 (Homo sapiens, UniProt Q99500); experiment: Agonist activity at human S1P3 receptor expressed in CHO cells coexpressing Gq/i5 G-protein assessed as Ca2+ mobilization at 25 uM after 60 to 90 mins by FLIPR assay; assay type: functional, cell-based
T1 sequence (Q99500 whole entry): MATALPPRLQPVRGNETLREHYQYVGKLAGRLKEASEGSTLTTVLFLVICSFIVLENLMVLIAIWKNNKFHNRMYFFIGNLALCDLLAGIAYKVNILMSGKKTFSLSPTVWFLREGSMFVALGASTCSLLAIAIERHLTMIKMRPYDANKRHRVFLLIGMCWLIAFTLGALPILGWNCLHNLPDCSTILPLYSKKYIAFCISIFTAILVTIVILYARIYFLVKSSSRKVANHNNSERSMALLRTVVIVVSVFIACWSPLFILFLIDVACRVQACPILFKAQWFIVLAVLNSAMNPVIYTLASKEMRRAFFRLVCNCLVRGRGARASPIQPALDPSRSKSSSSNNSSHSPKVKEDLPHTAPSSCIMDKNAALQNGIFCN

[2] = Intrinsic clearance in rat liver microsomes at 1 uM after 30 mins; assay type: ADME, Microsome; conditions: read-out: CLH
[3] = Apparent permeability of the compound across pig LLC-PK1 cells; assay type: ADME, cell-based, Sus scrofa
Outline: (§1)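 Parental porcine proximal tubule LLC-PK1 cell line. Apparent permeability was measured, and the efflux ratio was derived from it.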

[4] = test system: Plasma; experiment: (§2) Plasma concentration in Lewis rat at 1 mg/kg, po measured 24 hrs post dosing; assay type: ADME, organism-based; set-up: dose 1 mg/kg, route oral; conditions: in vivo, 24 h, BLD = below limit of detection
Outline: (§3)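 Female Lewis rats (N = 5/group) received a single oral dose of 1 mg/kg in 20% captisol, 1% HPMC, 1% pluronic F68, pH 2.1 with MSA. Peripheral lymphocyte count is given as percent-of-control reduction versus vehicle at 24 h. Total plasma drug concentration was measured at 24 h. Statistics used ANOVA/Dunnett versus vehicle.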

[5] = test system: Rattus norvegicus; experiment: Lymphopenic activity in Lewis rat assessed as reduction in peripheral blood lymphocyte counts at 1 mg/kg, po measured 24 hrs post dosing relative to control; assay type: functional; set-up: scale not given: the % may be the effect or the level left; outline: as §3
[6] = target: T2, Sphingosine 1-phosphate receptor 1 (Homo sapiens, UniProt P21453); experiment: Agonist activity at human S1P1 receptor expressed in human U2OS cells co-expressing eGFP assessed as receptor internalization after 1 hr; assay type: functional, cell-based
T2 sequence (P21453 whole entry, the tested form may be a part): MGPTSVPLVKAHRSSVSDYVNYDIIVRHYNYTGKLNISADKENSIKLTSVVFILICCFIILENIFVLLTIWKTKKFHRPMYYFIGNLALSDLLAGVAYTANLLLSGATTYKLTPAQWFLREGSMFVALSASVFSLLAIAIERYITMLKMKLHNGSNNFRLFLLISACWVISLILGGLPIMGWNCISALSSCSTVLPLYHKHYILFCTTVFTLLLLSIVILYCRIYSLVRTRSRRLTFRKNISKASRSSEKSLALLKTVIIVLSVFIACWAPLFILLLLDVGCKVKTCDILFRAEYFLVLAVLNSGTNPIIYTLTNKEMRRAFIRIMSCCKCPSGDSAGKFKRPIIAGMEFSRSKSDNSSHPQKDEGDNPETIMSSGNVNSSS
Outline: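 U2OS cells expressing an hS1P1-GFP fusion protein; the read-out was receptor internalization. EC50 is the molar concentration giving a half-maximal response.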

[7] = Solubility of the compound in simulated intestinal fluid at pH 6.8 after 2 to 3 days by HPLC analysis; assay type: physicochemical
[8] = target: T2, Sphingosine 1-phosphate receptor 1; experiment: Agonist activity at human S1P1 receptor expressed in human U2OS cells co-expressing eGFP assessed as receptor internalization after 1 hr relative to 1-(4-(6-benzylbenzofuran-2-yl)-3-fluorobenzyl)azetidine-3-carboxylic acid; assay type: functional, cell-based
[9] = Efflux ratio of permeability in pig LLC-PK1 cells; assay type: ADME, cell-based, Sus scrofa; outline: as §1
[10] = target: T1, Sphingosine 1-phosphate receptor 3; experiment: Agonist activity at human S1P3 receptor expressed in CHO cells coexpressing Gq/i5 G-protein assessed as Ca2+ mobilization after 60 to 90 mins by FLIPR assay; assay type: functional, cell-based
Outline: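 Ca2+ mobilization in CHO-K1 cells transfected with hS1P3/Gq/i5. EC50 is the molar concentration giving a half-maximal response.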

[11] = Plasma protein binding in rat; assay type: ADME, cell-free; conditions: read-out: PPB (converted)
[12] = test system: Rattus norvegicus; experiment: AUC (0 to 24 hrs) in rat at 100 mg/kg, po; assay type: ADME, organism-based, Plasma; set-up: time < 24 hr, dose 100 mg/kg, route oral; conditions: in vivo
[13] = AUC (0 to 24 hrs) in rat at 3 mg/kg, po; assay type: ADME, organism-based; set-up: time < 24 hr, dose 3 mg/kg, route oral; conditions: plasma
[14] = target: T1, Sphingosine 1-phosphate receptor 3; experiment: Agonist activity at human S1P3 receptor expressed in CHO cells coexpressing Gq/i5 G-protein assessed as Ca2+ mobilization after 60 to 90 mins by FLIPR assay relative to 0.2 uM S1P
[15] = as §2; assay type: ADME, organism-based; set-up: dose 1 mg/kg, route oral; conditions: Lewis, plasma; outline: as §3

Row | SMILES | Activity [1] | microsomal CLint at 1 µM [2] | Papp [3] | Cp [4] | EC50 [6] | solubility [7] | Efficacy [8] | efflux ratio [9] | EC50 [10] | fraction unbound [11] | AUC [12] | AUC(0-t) at 24 h [13] | Efficacy [14] | concentration at 24 h [15] | Activity [5]
1 | Cn1cc(C(=O)Nc2ccc(-c3ccccc3)c(C(F)(F)F)c2)c(=O)c2ccc(C(=O)O)cc21 | < 10% | < 14 µL/min/mg | 3 ×10⁻⁶ cm/s | BLD | 21 nM | 48 µg/mL (≈ 103 µM) | 98% | 6.7 | > 25000 nM | 0.02 | – | – | – | – | 4%
2 | Cn1cc(C(=O)Nc2ccc(-c3ccccc3)c(C(F)(F)F)c2)c(=O)c2ccc(CN3CC(C(=O)O)C3)cc21 | < 10% | – | – | – | 25 nM | – | 108% | – | > 25000 nM | – | – | – | – | – | –
3 | Cn1cc(C(=O)Nc2ccc(-c3ccccc3)c(C(F)(F)F)c2)c(=O)c2ccc(CCC(=O)O)cc21 | – | < 14 µL/min/mg | 1.6 ×10⁻⁶ cm/s | – | 4 nM | 200 µg/mL (≈ 404 µM) | 85% | 1 | 940 nM | 0.022 | – | – | 82% | 4 ng/mL | -25%
4 | Cn1cc(C(=O)Nc2ccc(-c3ccccc3)c(C(F)(F)F)c2)c(=O)c2cccc(CN)c21 | – | – | – | – | 81 nM | – | 118% | – | 5600 nM | – | – | – | 48% | – | –
5 | Cn1cc(C(=O)Nc2ccc(-c3ccccc3)c(C(F)(F)F)c2)c(=O)c2ccc(CCO)cc21 | < 10% | < 14 µL/min/mg | 2.2 ×10⁻⁶ cm/s | – | 8 nM | 6 µg/mL (≈ 12.9 µM) | 118% | 1 | > 25000 nM | 0.073 | – | – | – | 27 ng/mL | -48%

More lines, main results first:

Row | Activity [1] | microsomal CLint at 1 µM [2] | Papp [3] | Cp [4] | EC50 [6] | solubility [7] | Efficacy [8] | efflux ratio [9] | EC50 [10] | fraction unbound [11] | AUC [12] | AUC(0-t) at 24 h [13] | Efficacy [14] | concentration at 24 h [15] | SMILES | Activity [5]
6 | – | – | – | – | – | – | – | – | – | – | 73 µM·h | 12 µM·h | – | – | COc1ccncc1C(=O)NC(=O)Nc1ccc(-c2ccccc2)c(C(F)(F)F)c1 | –
7 | < 10% | – | – | – | 39 nM | – | 104% | – | > 25000 nM | – | – | – | – | – | Cn1cc(C(=O)Nc2ccc(-c3ccccc3)c(C(F)(F)F)c2)c(=O)c2cccc(CO)c21 | –
8 | < 10% | – | – | – | 150 nM | – | 81% | – | > 25000 nM | – | – | – | – | – | Cn1cc(C(=O)Nc2ccc(-c3ccccc3)c(C(F)(F)F)c2)c(=O)c2ccc(NCCC(=O)O)cc21 | –
9 | < 10% | – | – | – | 15 nM | – | 118% | – | > 25000 nM | – | – | – | – | – | Cn1cc(C(=O)Nc2ccc(-c3ccccc3)c(C(F)(F)F)c2)c(=O)c2ccc(CCCO)cc21 | –
